Measured values: ChEMBL document CHEMBL1287751, “Development of a sphingosine kinase 1 specific small-molecule inhibitor” (Bioorg Med Chem Lett, 2010)
Values belong to the compound of their own block, whether it stands above or below them. Active and inactive are the calls of the source. The rule behind the calls is not given here.

What was measured:
[1] = target: T1, Sphingosine kinase 1 (Homo sapiens, UniProt Q9NYA1); assay: Inhibition of His6x-tagged recombinant sphingosine kinase 1 expressed in HEK293 cells at 10.7 uM; assay type: cell-based
Procedure, shortened: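 Affinity-purified His6X-tagged SphK1, recombinantly overexpressed in HEK293 cells. Substrate was 25 µM D-erythro-sphingosine in SKAAB buffer, without BSA conjugation or Triton X-100 micelles. Compounds screened at 10.7 µM, with DMSO controls at ≤5% of reaction volume. Reported as % inhibition, averages of two separate experiments.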

[2] = Cytotoxicity against human Kusami-3 cells after 48 hrs by sulforhodamine B assay; assay type: functional, cell-based; settings: Kusami-3, 48 h
[3] = target: T2, Sphingosine kinase 2 (Homo sapiens) (UniProt Q9NRA0); assay: Inhibition of sphingosine kinase 2 up to 25 uM
T2 sequence (whole entry): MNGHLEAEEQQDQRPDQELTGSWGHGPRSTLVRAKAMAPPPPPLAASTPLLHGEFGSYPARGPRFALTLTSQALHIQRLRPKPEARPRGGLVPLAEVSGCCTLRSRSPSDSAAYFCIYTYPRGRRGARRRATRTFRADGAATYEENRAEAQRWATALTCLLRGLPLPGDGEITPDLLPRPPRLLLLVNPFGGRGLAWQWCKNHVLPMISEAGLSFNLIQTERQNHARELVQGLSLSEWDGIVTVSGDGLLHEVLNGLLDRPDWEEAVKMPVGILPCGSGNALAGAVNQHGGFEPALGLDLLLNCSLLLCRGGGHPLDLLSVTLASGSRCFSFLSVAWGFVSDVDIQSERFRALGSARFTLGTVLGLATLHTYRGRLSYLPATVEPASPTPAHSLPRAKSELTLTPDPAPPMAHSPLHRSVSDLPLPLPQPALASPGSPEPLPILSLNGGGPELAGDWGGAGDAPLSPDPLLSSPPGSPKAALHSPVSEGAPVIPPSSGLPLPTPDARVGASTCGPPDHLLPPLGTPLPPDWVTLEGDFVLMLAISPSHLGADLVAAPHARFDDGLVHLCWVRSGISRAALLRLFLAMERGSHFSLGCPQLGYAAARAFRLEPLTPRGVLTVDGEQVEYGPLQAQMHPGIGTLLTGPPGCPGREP
Procedure, shortened: (§1)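 SphK2 activity assay in SKAAB buffer supplemented with 1 M KCl. Substrate was D-erythro-sphingosine delivered without BSA or Triton X-100. DMSO ≤5% of reaction volume.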

[4] = test system: MCF7; assay: Cytotoxicity against human MCF7 cells after 48 hrs by sulforhodamine B assay; assay type: functional, cell-based; settings: MCF7, 48 h
[5] = test system: BXPC-3; assay: Cytotoxicity against human BxPC3 cells after 48 hrs by sulforhodamine B assay; assay type: functional, cell-based; settings: BXPC-3, 48 h
[6] = target: T1, Sphingosine kinase 1; assay: Non-competitive inhibition of recombinant sphingosine kinase 1 using ATP as substrate by Lineweaver-Burke plot analysis
[7] = test system: SH-SY5Y; assay: Cytotoxicity against human SH-SY5Y cells after 48 hrs by sulforhodamine B assay; assay type: functional, cell-based
[8] = test system: MIA PaCa-2; assay: Cytotoxicity against human MIAPaCa2 cells after 48 hrs by sulforhodamine B assay; assay type: functional, cell-based; settings: MIA PaCa-2, 48 h
[9] = target: T1, Sphingosine kinase 1; assay: Inhibition of sphingosine kinase 1 in human A549 cells assessed as reduction in sphingosine-1-phosphate cellular level at 1 uM after 48 hrs by thin layer chromatography relative to control; assay type: cell-based
Procedure, shortened: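 A549 cells treated with 1 µM compound for 48 h. SphK activity assays were run on whole-cell lysates, lipids were separated by thin layer chromatography, and S1P was compared with DMSO-treated controls.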

[10] = test system: A549; assay: Ratio of compound cytotoxicity at 1 uM to SKI-I cytotoxicity for human A549 cells
[11] = Cytotoxicity against human NCI/ADR cells after 48 hrs by sulforhodamine B assay; assay type: functional, cell-based; settings: NCI/ADR-RES
[12] = target: T1, Sphingosine kinase 1; assay: Competitive inhibition of recombinant sphingosine kinase 1 using D-erythro-sphingosine as substrate by Lineweaver-Burke plot analysis
Procedure, shortened: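 Recombinant His6X-tagged SphK1, affinity purified from HEK293 overexpression, assayed with varying D-erythro-sphingosine concentrations, with inhibitor absent or at 10 and 17 µM. Sph delivered in SKAAB buffer without BSA conjugation or Triton X-100 micelles. DMSO ≤5% of reaction. Ki and mechanism from linear regression.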

[13] = test system: PANC-1; assay: Cytotoxicity against human PANC1 cells after 48 hrs by sulforhodamine B assay; assay type: functional, cell-based; settings: PANC-1, 48 h
[14] = Cytotoxicity against human KG1a cells after 48 hrs by sulforhodamine B assay; assay type: functional, cell-based; settings: KG-1a
[15] = test system: U-251; assay: Cytotoxicity against human U251 cells after 48 hrs by sulforhodamine B assay; assay type: functional, cell-based; settings: U-251, 48 h
[16] = test system: HL-60; assay: Cytotoxicity against VCR-resistance human HL60 cells after 48 hrs by sulforhodamine B assay; assay type: functional, cell-based; settings: HL-60, 48 h
[17] = Cytotoxicity against human U87MG cells after 48 hrs by sulforhodamine B assay; assay type: functional, cell-based, U-87MG ATCC; settings: U-87 MG
[18] = test system: NCI-H460; assay: Cytotoxicity against human H460 cells after 48 hrs by sulforhodamine B assay; assay type: functional, cell-based; settings: NCI-H460, 48 h
[19] = test system: NCI-H226; assay: Cytotoxicity against human NCI-H226 cells after 48 hrs by sulforhodamine B assay; assay type: functional, cell-based; settings: NCI-H226, 48 h
[20] = test system: MCF7; assay: Cytotoxicity against human tamoxifen-resistant MCF7 cells after 48 hrs by sulforhodamine B assay; assay type: functional, cell-based; settings: MCF7, 48 h
[21] = test system: HL-60; assay: Cytotoxicity against human HL60 cells after 48 hrs by sulforhodamine B assay; assay type: functional, cell-based; settings: HL-60, 48 h
[22] = target: T2, Sphingosine kinase 2 (Homo sapiens); assay: Inhibition of sphingosine kinase 2; procedure, shortened: as §1

T1 sequence (Q9NYA1 whole entry): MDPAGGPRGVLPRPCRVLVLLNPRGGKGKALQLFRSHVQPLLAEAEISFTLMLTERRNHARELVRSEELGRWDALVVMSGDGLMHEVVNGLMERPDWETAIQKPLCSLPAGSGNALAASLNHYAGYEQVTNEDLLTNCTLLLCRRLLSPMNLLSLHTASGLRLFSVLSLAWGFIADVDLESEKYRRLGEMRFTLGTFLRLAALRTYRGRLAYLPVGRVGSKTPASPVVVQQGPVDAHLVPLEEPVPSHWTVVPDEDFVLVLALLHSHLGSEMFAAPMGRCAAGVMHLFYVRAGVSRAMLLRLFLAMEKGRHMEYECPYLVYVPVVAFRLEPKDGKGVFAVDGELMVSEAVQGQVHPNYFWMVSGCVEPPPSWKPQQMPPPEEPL

inhibition [1]: 39.5%
SMILES: O=C(N/N=C/c1ccc(O)cc1O)c1cc(-c2ccc3ccccc3c2)n[nH]1

inhibition [1]: 44.5%
SMILES: COc1ccc(-c2cc(C(=O)N/N=C/c3ccc(OC)c(OC)c3)[nH]n2)cc1

inhibition [1]: 30.8%
SMILES: COc1ccc(-c2cc(C(=O)N/N=C/c3ccc(O)cc3O)[nH]n2)cc1

inhibition [1]: 21.8%
SMILES: COc1ccc(/C(C)=N/NC(=O)c2cc(-c3ccc(C)cc3)n[nH]2)cc1OC

inhibition [1]: 9.8%
SMILES: Cc1ccc(-c2cc(C(=O)N/N=C/c3ccccc3O)[nH]n2)cc1

inhibition [1]: 28%
SMILES: O=C(N/N=C/c1ccc(O)cc1)c1cc(-c2ccc3ccccc3c2)n[nH]1

inhibition [1]: 52.5%
SMILES: COc1ccc(-c2cc(C(=O)N/N=C/c3ccc4ccccc4c3)[nH]n2)cc1

inhibition [1]: 15.3%
SMILES: COc1ccc(-c2cc(C(=O)N/N=C/c3ccc(C(C)C)cc3)[nH]n2)cc1

inhibition [3]: inactive | inhibition [1]: 59.6% | inhibition [6]: Active | inhibition [9]: Active | Ki [12]: 1.33 µM
SMILES: COc1ccc(-c2cc(C(=O)N/N=C(\C)c3ccc(OC)c(OC)c3)[nH]n2)cc1
IC50 [2]: 0.2 µM | IC50 [4]: 1.3 µM | IC50 [5]: 0.2 µM | IC50 [7]: 0.3 µM | IC50 [8]: 0.1 µM | cytotoxicity ratio [10]: 1.37 | IC50 [11]: 1.5 µM | IC50 [13]: 0.1 µM | IC50 [14]: 0.5 µM | IC50 [15]: 0.5 µM | IC50 [16]: 0.2 µM | IC50 [17]: 0.6 µM | IC50 [18]: 0.3 µM | IC50 [19]: 0.3 µM | IC50 [20]: 1.8 µM | IC50 [21]: 0.2 µM

inhibition [1]: 15.5%
SMILES: COc1ccc(-c2cc(C(=O)N/N=C/c3cccc(O)c3)[nH]n2)cc1

inhibition [1]: 38%
SMILES: CCN(CC)c1ccc(/C=N/NC(=O)c2cc(-c3ccc(OC)cc3)n[nH]2)cc1

inhibition [1]: 33.5%
SMILES: COc1ccc(-c2cc(C(=O)N/N=C/c3ccccc3O)[nH]n2)cc1

inhibition [1]: 46.8%
SMILES: COc1ccc(-c2cc(C(=O)N/N=C(\C)c3ccc(Cl)cc3)[nH]n2)cc1

inhibition [1]: 27.4%
SMILES: COc1ccc(-c2cc(C(=O)N/N=C/c3ccc(F)cc3)[nH]n2)cc1

inhibition [1]: 25.1%
SMILES: O=C(N/N=C/c1cccc(O)c1)c1cc(-c2ccc3ccccc3c2)n[nH]1

inhibition [1]: 59.3%
SMILES: O=C(N/N=C/c1ccccc1O)c1cc(-c2ccc3ccccc3c2)n[nH]1

inhibition [22]: Dose-dependent effect | inhibition [9]: Active | Ki [12]: 1.06 µM
SMILES: O=C(N/N=C/c1c(O)ccc2ccccc12)c1cc(-c2ccc3ccccc3c2)n[nH]1

inhibition [1]: 14.3%
SMILES: COc1ccc(-c2cc(C(=O)N/N=C/c3ccc(O)cc3)[nH]n2)cc1

inhibition [1]: 12.5%
SMILES: COc1ccc(-c2cc(C(=O)N/N=C/c3cc(O)cc(O)c3)[nH]n2)cc1

inhibition [1]: 11.9%
SMILES: O=C(N/N=C/c1ccccc1O)c1cc(-c2ccccc2)n[nH]1
